CHO parental Ca: counter-screen: ATP calcium response change in parental CHO cells; parental CHO-K1, ATP-induced calcium, Fluo-8 fluorescence; inhibition, % at 5.6 µM; 0.63% of 330,000 active;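 active = inhibition above that plate's mean sample inhibition plus 3 SD, cut at about 26% in these data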;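 also: 0% = ATP-challenged DMSO wells and 100% = DMSO wells without ATP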
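test system = CHO parental line | reagent = ATP stimulus | measured by = intracellular calcium via Fluo-8 no-wash fluorescent dye | control set = ATP and no-ATP DMSO wells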
TAAR1 agonist: agonists of human TAAR1; Q96RJ0; activation, % at 3 µM; CHO RD-HGA16 TAAR1, Fluo-8 calcium fluorescence; vehicle wells 0%, saturating PEA agonist 100%; 0.99% of 360,000 active;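 active = activation above the mean activation of all test compounds in the run plus 3 SD, cut at about 38% in these data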
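Assay system – CHO-derived RD-HGA16 cells with stable Gα16 and human TAAR1 · Compound dosing – one-point dosing at 3 µM (nominal) · Incubation – 17-24 h seeding, 75 min 37 °C dye, 30 min RT · Measured by – kinetic Fluo-8 calcium fluorescence · Control set – DMSO vehicle as 0%, PEA at EC100 as 100% · Repeats – single well for each compound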
OX1R antag-1: blocks the human orexin 1 receptor; O43613; inhibition, % at 6.6 µM; 1.8% of 330,000 active; OX1R-expressing cells, FRET antagonist read-out; in the data active = inhibition mostly above about 38%, no sharp cut-off; inactive = mostly below about 40%;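 also: 0% = agonist challenge alone and 100% = reference antagonist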
Target sequence (O43613 whole entry, looked up): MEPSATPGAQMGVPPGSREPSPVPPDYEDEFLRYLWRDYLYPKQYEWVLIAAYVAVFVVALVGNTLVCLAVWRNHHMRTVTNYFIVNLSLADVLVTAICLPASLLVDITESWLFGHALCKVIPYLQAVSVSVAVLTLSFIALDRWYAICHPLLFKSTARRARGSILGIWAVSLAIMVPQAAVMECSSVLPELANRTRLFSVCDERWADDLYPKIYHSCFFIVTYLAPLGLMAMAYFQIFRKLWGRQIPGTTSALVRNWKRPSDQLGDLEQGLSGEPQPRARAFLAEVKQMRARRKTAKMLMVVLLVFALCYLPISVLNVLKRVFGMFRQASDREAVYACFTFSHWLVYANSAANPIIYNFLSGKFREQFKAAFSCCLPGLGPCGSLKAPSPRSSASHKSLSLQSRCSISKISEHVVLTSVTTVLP
OX1R antag-2: antagonists of human orexin 1 receptor | 0.43% of 330,000 active | CHO/OX1R cells, Fluo-8 calcium fluorescence, orexin A | inhibition, % at 5 µM;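 active = inhibition above its plate's threshold, mean inhibition of all tested compounds on the plate plus 3 SD, cut at about 37% in these data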;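 also: 0% = orexin A challenge wells and 100% = SB-334867-A antagonist wells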
TAAR1 antag: antagonists of human TAAR1 | AID 624466 | 1.5% of 360,000 active | inhibition, % at 3 µM | CHO RD-HGA16 TAAR1, Fluo-8 calcium fluorescence, antagonist | Q96RJ0;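 active = inhibition above a per-plate cutoff, the mean inhibition of test compounds on that plate plus 3 SD, cut at about 49% in these data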;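 also: 0% = DMSO plus EC80 beta-PEA response and 100% = DMSO alone without agonist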
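Test system: RD-HGA16 CHO cells with stable hTAAR1 and Gα16 / Probe or stimulus: EC80 β-phenethylamine stimulus / Times: seeding 17-24 h prior, 75-min 37 °C, 30-min RT dye loading / Detection: Fluo-8 calcium-sensitive fluorescence / Read-out basis: % inhibition scaled between DMSO and EC80 PEA controls / Repeats: singlicate, one well per test compound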
GPR7 antag: human neuropeptides B/W receptor 1 antagonism. P48145. GPR7-expressing cells, fluorescence antagonist assay. inhibition, % at 4.4 µM. 1.1% of 290,000 active; in the data active = inhibition above about 16%, passing the limit was not always enough;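 also: cells stimulated with the agonist NPW; 0% = agonist with vehicle and 100% = vehicle without agonist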
GPR7 antag conf: human GPR7 antagonism, confirmation assay; shares compounds with GPR7 antag; GPR7-expressing cells, calcium fluorescence antagonist mode; inhibition, % at 4.4 µM; 52% of 2,400 active; in the data active = inhibition above about 24%;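 also: stimulated with the GPR7 agonist NPW; 0% = agonist plus vehicle and 100% = vehicle alone without agonist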
MCHR1 antagonist: counter-screen for GPR7 antagonists: antagonists of human MCHR1; shares compounds with GPR7 antag; MCHR1-expressing cells, fluorescence antagonist assay; inhibition, % at 4.4 µM; 62% of 2,400 active; AID 2148; in the data active = inhibition above about 22%;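 also: 0% = vehicle with agonist and 100% = vehicle without agonist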
* marks the source's active call; other numbers are inactive results; . = not tested or not shown. Sampled rows, rich in hits. Any-hit rate of the full collection: about 4.6%.

SMILES	CHO parental Ca	TAAR1 agonist	OX1R antag-1	OX1R antag-2	TAAR1 antag	GPR7 antag	GPR7 antag conf	MCHR1 antagonist
CN(C(=O)c1ccoc1)c1ccc2ccccc2c1	.	0	.	.	-6	-7	.	.
Cc1cc(Nc2cccc(C)c2C)n2nc(C)nc2n1	2	0	6	4	-2	1	.	.
CCOc1ccc(-n2c(SCc3nc(-c4ccc(C)cc4)no3)nnc2-c2ccncc2)cc1	-24	5	15	-38	9	37*	29*	31*
COC(=O)c1cc(S(=O)(=O)N2CCN(c3ccc([N+](=O)[O-])cc3)CC2)c[nH]1	-10	11	12	-6	-12	32*	9	1
CC1(C(=O)Nc2ccc3nc[nH]c3c2)CCN1C(=O)c1ccccc1CCc1ccccc1 (configuration not stated)	.	9	.	.	30	.	.	.
CCOC(=O)C(C)On1c(-c2ccccc2)nc2ccc([N+](=O)[O-])cc21 (configuration not stated)	-42	1	19	-22	13	.	.	10
CC(=O)c1ccc(N2CCN(C(=O)Cc3ccccc3)CC2)c(F)c1	14	5	6	-28	10	45*	10	8
O=C(CN1C(=O)c2ccccc2C1=O)NC1CCCCCC1	-9	1	20	-17	8	-9	.	.
CCOC(=O)c1cn[nH]c1NC(=S)Nc1ccc(OC)cc1	-9	0	12	-17	-22	30*	26*	21
O=C(COc1ccc(Cl)cc1)Nc1ccc(Cc2ccncc2)cc1	14	2	29	-2	5	28*	32*	49*
O=C(Nc1nc2c(F)cc(F)cc2s1)C1CC1	1	2	2	-9	-21	23*	20	34*
CCOc1cc(S(=O)(=O)N2CCCCC2)ccc1Cl	-24	-4	15	-31	2	25*	-8	28*
COc1ccc(C2=Nc3ccccc3N(C(=O)c3cc(Cl)cc(Cl)c3)C2C(=O)NCc2ccccc2)cc1 (configuration not stated)	.	0	.	.	4	.	.	.
Cc1cccc(C(=O)N2CCCC(N3CCN(Cc4ccc5c(c4)OCO5)CC3)C2)n1 (configuration not stated)	-15	4	11	-44	-10	27*	-11	2
COc1ccc(NC(=O)N2CCN(c3ccc([N+](=O)[O-])cc3)CC2)cc1	6	3	25	9	28	5	.	.
CC(CC(=O)N1CCN(c2cccc(Cl)c2)CC1)S(=O)(=O)c1ccc2c(c1)NC(=O)CO2 (configuration not stated)	78*	17	60*	57*	79*	28*	37*	77*
NCC(c1ccc(Cl)cc1Cl)c1c[nH]c2ccccc12 (configuration not stated)	9	45*	-7	-5	46	51*	61*	69*
COc1cccc(-c2nc(NCC3CCCO3)c3ccccc3n2)c1O (configuration not stated)	-13	13	25	-26	45	-2	.	.
O=C1c2cccc3c([N+](=O)[O-])ccc(c23)C(=O)N1c1ccc(Cl)cn1	35*	2	51*	45	71*	33*	100*	104*
CC(=O)NC(c1ccccc1)c1nc(-c2cc(F)cc(F)c2)cs1 (configuration not stated)	.	1	.	.	-16	.	.	.
C[C@@H]1CN([C@@H](C)CO)C(=O)c2cc(Br)cnc2O[C@H]1CN(C)Cc1cccnc1	.	1	.	.	-7	.	.	.
O=C(NC1CCCC1)C(c1ccc(F)cc1)N(Cc1ccccc1)C(=O)c1csnn1 (configuration not stated)	-18	-4	15	-37	0	23*	32*	22*
O=C1NC(=S)S/C1=C\c1coc2ccccc2c1=O	-15	0	64*	-9	-7	27*	1	19
CCc1cccc(CC)c1NC(=O)CN1CC(C)SC1=NC1CCCCC1 (configuration not stated)	-15	15	9	-27	-3	38*	55*	33*

Screening results (PubChem BioAssay)
